# Compound activity from PubChem.
# SR-BI DiI-HDL act: SR-BI HDL lipid transfer activation; CHO ldlA[mSR-BI] cells, DiI-HDL uptake fluorescence, 3 h; 100 = double the neutral-control signal; activation, % at 12.5 µM; 320,000 compounds, 0.096% hits; AID 504775;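 active = mean replicate activation of at least 60% and every replicate at or above 60%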;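 note: 0% = median plate neutral-control signal and 100% = twice that signal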
#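 system = CHO ldlA[mSR-BI] cells, LDL receptor-null, SR-BI overexpressing | medium = Ham's F12 with 0.5% BSA, HEPES 25 mM, pH 7.4 | probe or stimulus = DiI-HDL 10 µg/mL | compound dosing = single-point compound dose | incubation = compound exposure 3 h, 37 °C | technique = DiI fluorescence, bottom read | read-out = cell-associated DiI fluorescence as measure of HDL uptake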
# AHR activator: activators of human aryl hydrocarbon receptor | P35869 | AHR-responsive luciferase reporter cells, luminescence | activation, % at 5 µM | 320,000 compounds, 2.5% hits; in the data active = activation above about 47%;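 note: 0% = vehicle wells and 100% = reference agonist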
# CR mimetic SO: caloric restriction mimetics inhibiting age-related superoxide in yeast; 330,000 compounds, 0.18% hits; S. cerevisiae aged cells, superoxide DHE fluorescence; stronger effect = lower value; superoxide response (% of plate mean), % at 10 µM;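 active = superoxide response under a set limit, about three screen SD below normal, cut at about 65% in these data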;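 note: yeast aged for seven days with compound at 30 °C before DHE staining; 100% = average MFI of all compound-treated wells on the plate with controls excluded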
# Hep lipid drop: hepatic lipid droplet formation modulation. AML12 mouse hepatocytes, oleate lipid droplets, BODIPY imaging. inhibition, % at 6.5 µM. 240,000 compounds, 0.4% hits. AID 1656;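 active = lipid droplet intensity inhibited by at least 50%, with more than 500 cells counted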
#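 Assay system: AML12 hepatocytes (mouse); Probe or stimulus: oleic acid at 100 µM to induce lipid droplet formation; Dosing: compound at 6.5 µM only; Schedule: compound with oleate, overnight; Detection: fluorescence imaging, 20x objective, two fields per well; Measure: % inhibition of lipid droplet signal.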
# SR-BI HDL uptake: mouse SR-BI HDL lipid transfer inhibition; ldlA[mSR-BI] CHO cells, DiI-HDL uptake fluorescence, 3 h; inhibition, % at 12.5 µM; AID 488896; 320,000 compounds, 0.96% hits; Q61009;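 active = mean replicate inhibition of at least 70% and a set share of replicates each scoring 70 or more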;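 note: 0% = median of neutral control wells and 100% = median of positive control wells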
# Target sequence (Q61009 whole entry, looked up): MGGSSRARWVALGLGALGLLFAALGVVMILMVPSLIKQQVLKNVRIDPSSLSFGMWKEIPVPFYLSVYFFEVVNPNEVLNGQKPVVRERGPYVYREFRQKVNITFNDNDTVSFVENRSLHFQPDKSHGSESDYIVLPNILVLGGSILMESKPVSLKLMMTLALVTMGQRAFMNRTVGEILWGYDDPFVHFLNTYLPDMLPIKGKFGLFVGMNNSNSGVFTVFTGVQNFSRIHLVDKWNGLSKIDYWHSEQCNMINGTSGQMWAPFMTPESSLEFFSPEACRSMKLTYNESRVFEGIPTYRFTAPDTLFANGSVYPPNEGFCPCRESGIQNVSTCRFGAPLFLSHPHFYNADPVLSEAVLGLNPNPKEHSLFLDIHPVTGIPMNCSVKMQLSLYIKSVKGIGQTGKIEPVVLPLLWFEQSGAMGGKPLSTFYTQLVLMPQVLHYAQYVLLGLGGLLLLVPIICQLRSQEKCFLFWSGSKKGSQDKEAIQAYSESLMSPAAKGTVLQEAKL
# SMARCA2 activ: SMARCA2 function activation, primary screen. AID 652017. activation, % at 9.1 µM. 370,000 compounds, 1% hits. MG213 cells, MMTV-luciferase reporter, dexamethasone, overnight; in the data active = activation above about 7.8%;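 note: 0% = vehicle wells and 100% = reference activator wells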
# Hep lipid conf: confirmation of inhibitors of hepatic lipid droplet formation; 870 compounds, 65% hits; shares compounds with Hep lipid drop; AML12 mouse hepatocytes, BODIPY lipid droplet imaging; droplets induced with 100 µM oleic acid; inhibition, % at 5.2 µM;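 active = inhibition of lipid droplet metric at least 50%, with more than 300 cells in each of four replicates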;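 note: plate controls were DMSO with oleic acid for no effect and 5 µM Triacsin-C for full effect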
# AML12 cytotox: toxic to AML12 mouse hepatocytes in counter-screen | shares compounds with Hep lipid drop | DAPI nuclear morphology cytotoxicity imaging; stronger effect = higher value; cells fed 100 µM oleate overnight | z-score at 5 µM | 870 compounds, 3% hits | AID 463200; in the data active = z-score above about 6.3;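 note: compound exposure lasted overnight at 37 °C before fixation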
# AML12 tox ATP: confirmation of cytotoxicity in AML12 mouse hepatocytes | shares compounds with Hep lipid drop | AML12 mouse hepatocyte viability, ATP luminescence; cells loaded with 100 µM oleic acid | cytotoxicity, % at 50 µM | 530 tested, under 10 active;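 active = cytotoxicity above 50% in each of four replicates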;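 note: compound exposure lasted overnight at 37 °C before the ATP read; 0% = DMSO-treated cells and 100% = wells with no cells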
# Numbers without * were called inactive; . = no result shown. A selection: hits, their analogues and other compounds. The true share with any hit is near 4.3%.
SMILES,SR-BI DiI-HDL act,AHR activator,CR mimetic SO,Hep lipid drop,SR-BI HDL uptake,SMARCA2 activ,Hep lipid conf,AML12 cytotox,others
COC[C@H]1CCCN1c1ccc2c(c1)O[C@H](C)CCN(C1CC1)S2(=O)=O,.,.,.,.,.,-1,.,.,
CC(=O)Nc1ccc(N2C(C(C)=O)=NN(c3ccccc3)C2c2cccs2)cc1 (configuration not stated),34,3,119,.,-34,-4,.,.,
C[C@H](CO)N1C[C@H](C)[C@@H](CN(C)C(=O)Nc2cccc(F)c2)OCc2cn(nn2)CCCC1=O,.,.,.,.,.,-3,.,.,
C[C@@H]1ON(C)[C@H]2C[C@H]3c4[nH]c5cccc(-c6ccc7c(c6)OCO7)c5c4CCN3C(=O)[C@@H]12,.,.,.,.,.,3,.,.,
CCOc1ccc(-n2c(SCC(=O)Nc3ccc(CC)cc3)nc3n[nH]c(C)c3c2=N)cc1,-14,27,107,51*,14,-4,3,-0.83,
C=C(C)Cn1c(N2CCC(Cc3ccccc3)CC2)nc2c1c(=O)[nH]c(=O)n2C,7,0,108,64*,-7,-3,107*,-0.55,AML12 tox ATP=-2
CC(=O)c1c(C)[nH]c(C(=O)Nc2nc(-c3ccc(-c4ccccc4)cc3)cs2)c1C,-56,4,109,95*,56,0,-2,-0.39,
CCCCn1c(SCC(=O)Nc2cc(C(F)(F)F)cc(C(F)(F)F)c2)nnc1C(CC)N(C)C (configuration not stated),-25,0,91,78*,25,-1,107*,-0.35,AML12 tox ATP=17
O=C(CN(CC1CCCO1)S(=O)(=O)c1ccc(S(=O)(=O)NC2CC2)cc1)Nc1ccccc1 (configuration not stated),0,4,120,95*,0,0,107*,-0.073,AML12 tox ATP=18
O=C(O)c1cccc(-c2ccc(/C=N/NC(=O)c3cccnc3)o2)c1,25,11,103,-8,-25,3,.,.,
CCCCN1CCS(=O)(=O)N(Cc2cn(Cc3ccc(C)cc3)nn2)C(C(=O)OC)C1 (configuration not stated),.,.,.,.,.,2,.,.,
COc1ccc(N=C2C(=Nc3ccc(OC)cc3)N(c3ccc(N(C)C)cc3)C(=S)N2c2ccc(OC)cc2)cc1,-6,3,111,65*,6,2,15,1.8,
O=C(CSc1nc2ccccc2c(=O)[nH]1)c1cccs1,27,6,112,.,-27,3,.,.,
COC(=O)c1cc(C(=O)c2ccc(Cl)cc2Cl)cn1C,-3,-1,121,.,3,1,.,.,
C[C@H]1CN([C@@H](C)CO)C(=O)Cc2cc(NC(=O)CCC(F)(F)F)ccc2O[C@H]1CN(C)Cc1ccc(C(F)(F)F)cc1,25,11,90,.,-25,0,.,.,
COc1ccc(NC(=O)c2sc(NC(=O)C3CC3)nc2C)cc1,-13,12,105,-4,13,-3,.,.,
CCN(CCO)Cc1csc2ccc(Cl)cc12,70*,1,106,5,-70,-1,.,.,
COC(=O)[C@]12C[C@H](CC(=O)NCCc3ccccc3OC)C(=O)N(CCC3=CCCCC3)C1=C[C@H](COCc1ccccc1)O[C@@H]2C,.,.,.,.,.,-4,.,.,
CCOC(=O)[C@]12CCCCC/C=C\1N(Cc1ccc(OC)cc1)C(=O)[C@H]2CC(=O)NCc1cccs1,.,.,.,.,.,-3,.,.,
CC(C)CCOc1ccc(C(=O)NCC(c2ccco2)N(C)C)cc1 (configuration not stated),-1,-1,94,54*,1,-2,-3,-0.15,
CCOc1ccc(CCNC(=O)CCS(=O)(=O)c2ccc(Br)cc2)cc1OCC,-46,2,105,54*,46,1,92*,0.049,AML12 tox ATP=12
CS(=O)(=O)Nc1ccc(C(=O)Nc2ccccc2C(=O)NCc2ccco2)cc1,-40,4,106,57*,40,0,-3,-0.51,
CCc1nnc(N/N=C/c2ccccc2F)n1N,8,31,107,-2,-8,-10,.,.,
Cc1c(N(C)C)nc2ccccc2c1N,17,22,103,4,-17,1,.,.,
CCOc1ccc(CCNC(=O)CN2C(=O)NC3(CCCC3)C2=O)cc1OCC,-45,1,88,83*,45,-2,109*,0.32,AML12 tox ATP=11
SMILES,SR-BI DiI-HDL act,AHR activator,CR mimetic SO,Hep lipid drop,SR-BI HDL uptake,SMARCA2 activ,Hep lipid conf,AML12 cytotox,others
CCOc1ccc(CCNC(=O)CCC(=O)N2CCOc3ccccc32)cc1OCC,-44,3,106,83*,44,-1,111*,-0.36,AML12 tox ATP=17
CN(C)Cc1ccc(O)c(CCc2ccccc2)n1,17,3,92,52*,-17,-1,-2,0.21,
COc1ccc(-n2nc(C(=O)NCC(=O)N3CCN(c4ccccn4)CC3)c3ccccc3c2=O)cc1OC,-37,2,110,0,37,2,.,.,
Cc1ccc(OCC(=O)NCc2ccc3c(c2)OCO3)c([N+](=O)[O-])n1,18,8,103,58*,-18,2,21,-0.92,
O=Nc1ccc(Br)cn1,.,.,.,.,.,3,.,.,
Nc1ccc2oc(-c3ccccn3)nc2c1,-4,0,85,2,4,6,.,.,
COc1ccc(OC)c(NC(=O)Cc2coc3ccc4ccccc4c23)c1,.,25,111,51*,.,-4,85*,0.52,AML12 tox ATP=12
COC(=O)c1ccc(C2=NOC(C)(c3sc(-c4ccc(Cl)cc4)nc3C)C2)cc1 (configuration not stated),-39,8,81,56*,39,1,58*,-0.091,AML12 tox ATP=6
COc1ccc(CCNC(=O)CCc2cn(C)c3ccccc23)c(OC)c1OC,-36,3,93,86*,36,-1,99*,0.84,
COc1cccc(N(C)C(=O)[C@@H](C2CC2)[C@@H](O)c2ccc(Cl)cc2)c1,.,.,.,.,.,0,.,.,
Cc1cccc(NC(=O)CSc2nnc(C)c(=O)n2N)c1,17,2,104,56*,-17,-3,46,0.049,AML12 tox ATP=7
CC1=C(/C=N/Nc2ccc([N+](=O)[O-])cc2[N+](=O)[O-])C(C)(C)CCC1,4,5,122,72*,-4,-2,115*,-0.82,AML12 tox ATP=-13
CC(C)C[C@H](NC(=O)C1CC1)C(=O)N1CCC[C@H]1C(=O)NCc1ccccc1,.,.,.,.,.,-3,.,.,
CCCc1c(C(=O)Nc2cc(C(C)(C)C)on2)cnn1-c1ccccc1,27,-3,87,-3,-27,4,.,.,
